Bioassay records: PubChem BioAssay, Broad Institute
An excerpt weighted towards active compounds, which were near 3.5% of everything screened.
DENV2 CPE – inhibitors of DENV2 cytopathic effect, primary screen, cell-based, plate reader, single concentration. DENV2-infected cells, cytopathic effect rescue. CPE inhibition, % at 9.99 µM. 350,000 tested, 1.7% active; in the data active = CPE inhibition above about 20%, passing the limit was not always enough; inconclusive = no clear call, values can overlap the other calls; tested in BHK-21 cells
rRNA inh HTS – reduced GFP signal of wild-type E. coli, primary screen, bacterial rRNA inhibitor project, GFP/RFP fluorescence, OD600, single point; AID 720706, 2013; 350,000 tested, 1.6% active; GFP signal change (wild-type ribosome), % (concentration not given with the values); E. coli WT GFP vs humanized-ribosome RFP mutants, 24 h; stronger effect = lower value; DMSO median 0, no signal -100;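 active = significant combined selectivity score with lowered wild-type GFP, culture density cut under 30%, mutant RFP and density less affected; inactive = any of these conditions unmet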
PglD DTNB – C. jejuni PglD acetyltransferase inhibitors, primary screen, biochemical, DTNB colorimetric, single point; UDP-N-acetylbacillosamine N-acetyltransferase PglD (Campylobacter jejuni); purified PglD enzyme, DTNB colorimetric CoA detection; inhibition, % at 12.5 µM; 360,000 tested, 0.098% active; AID 602405, 2012; in the data active = inhibition above about 16%, passing the limit was not always enough; inconclusive = no clear call, values can overlap the other calls
HIV Env fusion – inhibitors of HIV-1 Env-driven cell-cell fusion, primary screen, HeLa-JRFL effector, CEM21 target cells, luciferase | inhibition, % at 12.3 µM | 360,000 tested, 1.1% active | AID 651610, 2012;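 active = mean replicate inhibition score of at least 50 and every replicate individually at or above 50; inconclusive = only one of the two criteria met; inactive = mean below 50 and not all replicates reaching 50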
FN deposit inh – inhibitors of fibronectin matrix deposition, primary screen, AH1F cells, Alexa488-fibronectin fluorescence, plate reader | AH1F fibroblasts, overnight | inhibition, % at 12.6 µM | 350,000 tested, 0.086% active | AID 743247, 2014;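 active = mean inhibition across replicates of 30% or more, regardless of how many single replicates reach that level; inconclusive = mean under 30% yet at least half of replicates reach 30%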
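Material: AH1F fibroblasts assembling fluorescent fibronectin matrix; amount: 10000 AH1F cells/well; medium: DMEM, 2% serum; reagent: Alexa488-fibronectin, 24 nM final in well; dosing: single compound dose, delivered by pin transfer; incubation: 1 h adhesion, overnight exposure; detection: fluorescence after three HBSS washes, excitation 485 nm, emission 525 nm; measure: fibronectin deposition inhibition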
PGC1a acetyl inh – inhibitors of PGC1a acetylation signal, primary screen, cell-based, U2OS, AlphaScreen, inhibitor mode | 350,000 tested, 0.17% active | AlphaScreen anti-acetyl-lysine; with virally co-expressed GCN5 acetyltransferase | inhibition, % at 15.6 µM;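 active = every replicate shows inhibition of at least 40%; inconclusive = mean inhibition at least 40% but some replicate below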
Of the large screens only hits and unclear results are named; the others gave an inactive call; [ ] = dose if it differs, or a comment.

Cc1cccc(C(C)C)c1NC(=O)c1ccc(CN(c2ccccc2)S(=O)(=O)c2ccccc2)cc1	HIV Env fusion 60 (no result: DENV2 CPE, rRNA inh HTS)
CCC(=O)N(C)C[C@H]1Oc2ncc(C#Cc3ccccc3)cc2C(=O)N([C@H](C)CO)C[C@H]1C	none
O=C(c1ccccc1O)N1N=C(C(F)(F)F)CC1(O)c1ccc([N+](=O)[O-])cc1 (centres undefined)	DENV2 CPE inconclusive, HIV Env fusion 58.7
S=c1[nH]nc(COc2ccccc2)n1/N=C/c1ccccc1Cl	rRNA inh HTS -24.2
CC1Cc2cc(-c3csc(NC(=O)Cc4cccs4)n3)ccc2N1S(C)(=O)=O (centres undefined)	HIV Env fusion 75 (no result: DENV2 CPE, rRNA inh HTS)
C[C@@H]1CCCCO[C@@H](CN(C)C(=O)c2ccccc2)[C@H](C)CN([C@@H](C)CO)C(=O)c2cc(NC(=O)NC3CCCCC3)ccc2O1	none
COc1ccc(CNC(=O)N(C)C[C@H]2OCc3ccccc3-c3ccccc3C(=O)N([C@@H](C)CO)C[C@H]2C)cc1	none
Cc1nn(C)cc1NC(=O)C[C@@H]1CC[C@H]2[C@H](COc3ccc(NC(=O)C(C)C)cc3C(=O)N2C)O1	none
Cc1ccc(S(=O)(=O)N(C)C[C@@H]2Oc3ccc(NS(=O)(=O)c4c(C)noc4C)cc3CC(=O)N([C@H](C)CO)C[C@@H]2C)cc1	HIV Env fusion 62[16.7 µM] (no result: FN deposit inh)
C=CCn1c(O)c(N=NC(=S)Nc2ccc(OC)cc2)c2ccccc21	HIV Env fusion 37 (no result: DENV2 CPE, rRNA inh HTS)
O=C(COC(=O)c1cccc(Br)c1)Nc1ccc2[nH]c(=O)[nH]c2c1	DENV2 CPE 73 (no result: FN deposit inh)
O=C(CCCc1nc(-c2ccccc2Cl)no1)NC1CCCC1	HIV Env fusion 66
CCCN1C[C@H](C)[C@H](OC)CN(C)C(=O)c2ccc(NC(=O)C3CCC3)cc2OC[C@H]1C	none
CCN(CC)S(=O)(=O)c1ccc(N2CCCC2)c(NC(=O)Cc2ccc(OC)cc2)c1	rRNA inh HTS -34 (no result: PglD DTNB)
NC(c1ccccc1)c1csc(NC(=O)Nc2cccc(Cl)c2)n1 (centres undefined)	none
Cn1cnc(S(=O)(=O)N2CC[C@@H]3[C@H]2c2cc(-c4ccccc4)ccc2N[C@@H]3CO)c1	none (no result: HIV Env fusion)
CCCCOc1ccc(C(=O)C(CN2CCOCC2)c2ccccc2)cc1 (centres undefined)	PGC1a acetyl inh 80 (no result: DENV2 CPE, rRNA inh HTS, HIV Env fusion, FN deposit inh)
COc1ccc(NC(=O)N(C)C[C@H]2OCCCC[C@@H](C)Oc3ccc(NS(C)(=O)=O)cc3C(=O)N([C@H](C)CO)C[C@H]2C)cc1	DENV2 CPE 95 (no result: FN deposit inh)
Fc1cc(F)c(C2SCCN2C(=S)Nc2cccc(C(F)(F)F)c2)c(F)c1 (centres undefined)	none
Cc1cc(Cl)ccc1C(=O)C1CCCN(C(=O)c2ccoc2)C1 (centres undefined)	rRNA inh HTS -25.4 (no result: PGC1a acetyl inh)
C[C@H](CO)N1C[C@H](C)[C@H](CN(C)Cc2ccc(C(=O)O)cc2)Oc2ncc(C3=CCCCC3)cc2C1=O	none
COC(=O)c1ccc(CN2CC(=O)N3[C@H](CO)[C@@H](c4ccc(-c5ccccc5F)cc4)[C@H]3C2)cc1	none (no result: PglD DTNB, HIV Env fusion, FN deposit inh)
O=C(NCC[C@H]1CC[C@H](NS(=O)(=O)c2ccccc2)[C@@H](CO)O1)c1ccccc1F	none
CCOC(=O)CCc1c(C)nc2c(c(C)nn2-c2ccccc2)c1C	none
C[C@H](CO)N1C[C@H](C)[C@@H](CN(C)Cc2ccc(C(F)(F)F)cc2)Oc2ccc(NC(=O)c3ccncc3)cc2C1=O	none (no result: FN deposit inh)
O=C(NCCO)c1cc2c([nH]c3ccccc32)c(-c2ccc(F)cc2)n1	none
C[C@@H](NC(=O)c1ncn(C)c1C(=O)N[C@H](C)c1ccccc1)c1ccccc1	DENV2 CPE 90
C[C@@H]1CCCCO[C@H](CN(C)S(=O)(=O)c2ccc(F)cc2)[C@@H](C)CN([C@H](C)CO)C(=O)c2cc(NS(=O)(=O)c3cn(C)cn3)ccc2O1	DENV2 CPE 22.9
CN1C(=O)c2cc(NC(=O)c3cscn3)ccc2OC[C@@H]2O[C@H](CC(=O)NCc3ccc(Cl)c(Cl)c3)CC[C@H]21	HIV Env fusion 58[16.7 µM]
